Bioassay records from PubChem BioAssay.
Hits are enriched below; roughly 4.6% of the tested compounds scored in any of these assays.
APP 5'UTR act: activates APP 5'UTR luciferase reporter; SH-SY5Y APP 5'UTR luciferase reporter, luminescence; zero percent = DMSO vehicle wells; activation, % at 2 µM; actives 1% (n = 190,000);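 active = activation above a set limit, based on mean plus 3 SD of controls, cut at about 140% in these data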
STAT1 activator: STAT1 signaling activation. NIH 3T3 STAT1-luciferase reporter, IFN-gamma, luminescence; 100% = IFN-gamma alone, no compound. actives 2.6% (n = 200,000). activation (% of control), % at 5.5 µM;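 active = activation above the screen-wide mean activation plus 3 SD, cut at about 130% in these data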
Mdm2 ligase inh: Mdm2 E3 ligase (human) inhibition; Q00987; cell-based MDM2 ubiquitination luciferase reporter, 2 h; 0 = plate control, 100 = twice control, blank-subtracted; signal enhancement, % at 5 µM; actives 0.11% (n = 210,000);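 active = signal enhancement of 30% or more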;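 note: luminescence tracks abundance of the self-degrading MDM2-luciferase fusion protein; higher signal means inhibition of MDM2 E3 ligase activity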
Target sequence (Q00987 whole entry, looked up, the tested form may be a part): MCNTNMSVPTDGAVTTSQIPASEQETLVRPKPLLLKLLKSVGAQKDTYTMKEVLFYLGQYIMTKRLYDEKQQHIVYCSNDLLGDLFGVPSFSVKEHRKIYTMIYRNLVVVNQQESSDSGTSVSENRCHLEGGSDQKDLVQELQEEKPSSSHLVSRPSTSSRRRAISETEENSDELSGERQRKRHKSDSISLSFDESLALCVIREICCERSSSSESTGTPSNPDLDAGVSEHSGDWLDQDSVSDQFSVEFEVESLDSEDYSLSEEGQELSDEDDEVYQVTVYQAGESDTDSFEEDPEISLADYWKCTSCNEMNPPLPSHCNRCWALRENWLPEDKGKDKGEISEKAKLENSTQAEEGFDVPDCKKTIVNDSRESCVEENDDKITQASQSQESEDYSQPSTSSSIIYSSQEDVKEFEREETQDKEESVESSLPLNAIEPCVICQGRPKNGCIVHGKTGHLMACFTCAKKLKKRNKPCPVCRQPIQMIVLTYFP
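Timing – 2 h compound exposure at 37 °C · Assay system – mammalian cells stably expressing self-ubiquitinating, self-degrading MDM2 E3–luciferase fusion · Amount – 2000 cells seeded into each well · Measure – % luminescence enhancement versus blank-corrected plate control mean · Measured by – SteadyLite luminescence, 15 min reagent step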
Wee1 stabilizer: blocks degradation of human Wee1 kinase. reporter increase, % at 5 µM. actives 1.2% (n = 220,000). HeLa Luc-Wee1K328M stability, luciferase luminescence; 100% = proteasome inhibitor MG132 effect. P30291. AID 1321;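 active = activation above the mean of all tested compounds plus 3 SD, set per screening run, cut at about 8.8% in these data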;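 note: cells exposed to compound for 20 h before luminescence read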
NF-kB neuron act: raises NF-kB expression in human neuronal cells. NF-kB reporter expression; hits give high values. AID 1239. fold change at 12.5 µM. actives 1.6% (n = 190,000); in the data active = fold change above about 3.3
p97 ATPase inh: inhibitors of human p97 ATPase | P55072 | recombinant p97 ATPase, Kinase-Glo ATP luminescence, 3 h | inhibition, % at 8 µM | actives 0.42% (n = 220,000); in the data active = inhibition above about 15%
Hits are given with their value; - = inactive; . = not tested or not shown; ! = not confirmed by another sample.

SMILES	APP 5'UTR act	STAT1 activator	Mdm2 ligase inh	Wee1 stabilizer	NF-kB neuron act	p97 ATPase inh
Cc1ccc2[nH]c(=O)c3cc(C(=O)N(C)c4ccccc4C)sc3c2c1	.	.	-	-	.	-
CC(=O)c1ccc(Nc2ccc(-c3ccccc3C)nn2)cc1	-	144	-	-	-	-
COc1ccc(-c2cn3cc([N+](=O)[O-])ccc3n2)cc1OC	-	-	-	-	-	-
C/C(=N\NC(=O)c1ccccc1C)c1ccc(NC(=O)c2cccs2)cc1	-	-	-	-	-	-
COc1ccc(NC(=O)CN2C(=O)CSC(C)C2=O)c(OC)c1 (stereo not drawn)	-	-	-	-	-	-
Fc1ccccc1N1CCN(c2ncnc3[nH]ncc23)CC1	-	-	-	-	3.55	-
CS(=O)(=O)Nc1ccc(C(=O)NCCSCc2c(F)cccc2Cl)cc1	-	-	-	-	-	-
Cc1nn(C)cc1S(=O)(=O)NC1CCCC1	-	-	-	-	-	-
Cc1ccc(NC(=S)N2CCC(c3ccc(C)cc3)C2)cc1 (stereo not drawn)	-	-	.	-	-	-
CC(C)(C)c1ccc(-c2nc(-c3ccncc3)no2)cc1	216	130	-	-	-	-
CCOC(=O)c1[nH]c2c(c1C)C(=O)CC(c1ccco1)C2 (stereo not drawn)	-	-	-	-	6.4	-
Cc1ccc2nc3ccc(N4CCN(C)CC4)nn3c(=O)c2c1	-	137	-	-	-	-
CNC(=S)N1CCN(c2ccc(Cl)c(Cl)c2)CC1	-	-	.	-	.	-
COc1ccccc1NC(=O)c1cc(S(=O)(=O)NCc2ccccc2)ccc1F	-	-	-	9.2	-	-
COc1ccc(C(=O)Nc2nc(C)c(C(=O)N(C)C)s2)cc1OC	-	-	-	-	-	-
CC(C)(C)C(=O)Cn1ncc(Cl)c(Cl)c1=O	-	-	-	-	-	-
Cc1ccc(N=C/C(C(=O)C(F)(F)F)=C(\O)c2cccs2)cc1	189.6	-	-	-	-	-
Cn1cc(Br)c(-c2cccc(N3C(=O)CCCC3=O)c2)n1	.	.	-	-	.	-
CC(C)n1cnc2c(N(C)c3ccccc3)nc(N(CCN(C)C)Cc3ccccc3)nc21	.	.	35	.	.	.
CC(NS(=O)(=O)c1ccccc1)C1COc2ccccc2O1 (stereo not drawn)	-	-	-	13	-	-
CN(C)/C=C/C(=O)c1cnc(-c2cccc(Cl)c2)s1	-	138	-	-	-	-
Cn1cnnc1SCC(=O)NN(c1ccccc1)c1ccccc1	-	-	-	-	-	-
O=c1c(F)cn(C2CCCO2)c(=O)n1Cc1ccc(Cl)cc1 (stereo not drawn)	-	-	.	-	.	-
COc1ccc(-c2cn3cc(C(F)(F)F)cc(Cl)c3n2)cc1	150	150	-	-	9	-
CN(C)S(=O)(=O)Oc1cccc(C(=O)Nc2ccc(Cl)c(Cl)c2)c1	174.4	137.4	-	-	4.23	-
SMILES	APP 5'UTR act	STAT1 activator	Mdm2 ligase inh	Wee1 stabilizer	NF-kB neuron act	p97 ATPase inh
Cc1ccccc1C(C(=O)NC1CCCCC1)N(C(=O)c1ccccn1)c1cccnc1 (stereo not drawn)	-	-	-	-	-	-
O=C(Nc1ccc(Cl)cn1)Nc1ccccc1F	-	138.7	-	-	-	-
N#C/C(=N\Nc1cccc(F)c1)C(=N)N1CCCCCC1	150	145	-	-	5.2	-
O=c1cc(CN2CCN(c3ccccc3O)CC2)nc2sccn12	-	-	-	-	-	-
Cc1nnc(SC(C)C(=O)Nc2ncc(Cl)cc2Cl)n1Cc1ccccc1 (stereo not drawn)	-	-	.	-	-	-
COC(=O)CNc1c(-c2ccccn2)nc2ccc(Br)cn12	-	150	-	-	-	-
Brc1ccc(-c2nnc(SCCC3OCCCO3)o2)cc1	-	-	-	-	-	-
O=[N+]([O-])c1ccc(OCc2cnc(Cl)s2)c([N+](=O)[O-])c1	-	-	-	-	-	-
Cc1cc(C)c(C(=O)Cn2nc(C)c([N+](=O)[O-])c2C)cc1C	-	-	-	10	-	-
O=C(c1ccco1)N1CCN(c2ncnc3c(-c4ccccc4)nsc23)CC1	-	129.1	-	-	-	-
COC(=O)CC1C(=O)NCCN1C(=S)NC(=O)c1sc2ccccc2c1Cl (stereo not drawn)	-	-	-	10	-	-
Cc1ccc(NC(=O)c2snc3c(=O)[nH]cnc23)cc1C	-	-	-	-	-	-
Cc1csc(=N)n1-c1ccc(Cl)cc1	-	137	-	-	-	-
CN(C)c1ccc(NC(=O)c2ccc([N+](=O)[O-])cc2Cl)cc1	-	145	-	-	-	-
COc1ccc(Cc2nc(-c3cccs3)no2)cc1	-	-	-	8.9	-	-
Cc1ccsc1/C=N/NC(=O)c1ccc(-n2cccc2)cc1	-	129	-	-	-	-
O=C(NCc1ccc(Cl)cc1)c1n[nH]c([N+](=O)[O-])c1Cl	-	-	-	-	-	-
CCN(CC)S(=O)(=O)c1cccc(C(=O)Nc2cccnc2)c1	-	-	-	-	-	-
O=C(O)c1ccc(C(=O)c2ccc3c(c2)C(=O)N(CC2CCCO2)C3=O)cc1 (stereo not drawn)	-	-	-	10	-	-
c1ccc(-c2noc(-c3ccncc3)n2)nc1	-	-	-	-	-	-
COC(=O)CC1C(=O)NCCN1C(=O)CSc1nc2ccc([N+](=O)[O-])cc2s1 (stereo not drawn)	-	-	-	-	-	-
Cc1c(C(=O)OCCOC(C)C)[nH]c2c1C(=O)CC(c1ccco1)C2 (stereo not drawn)	-	-	-	-	3.5	-
O=C(CN1CCOCC1)Nc1ccc(-c2nc3ccccc3[nH]2)cc1	-	-	-	-	-	-
CC(=O)N1CCC(c2c[nH]c3ccccc23)CC1	.	.	-	-	.	-
CC1CCCN(C(=O)CCCn2c(=S)[nH]c3ccccc3c2=O)C1 (stereo not drawn)	-	-	-	9.7	-	-
SMILES	APP 5'UTR act	STAT1 activator	Mdm2 ligase inh	Wee1 stabilizer	NF-kB neuron act	p97 ATPase inh
CCOCCCNCC(=O)Nc1ccc(S(=O)(=O)NC(C)CC)cc1 (stereo not drawn)	-	-	-	-	-	-
CC1(C)CC(/C=C/c2ccccc2)=Nc2ccccc2N1	.	.	-	-	.	-
Nc1ncnc(Nc2ccc(F)cc2)n1	-	-	-	-	-	-
Cc1ccc(NC2Nc3cc(C)nn3S2)c(C)c1 (stereo not drawn)	-	142.3	-	-	-	-
CCCNCc1nnc(-c2ccccc2Cl)o1	-	-	-	-	-	-
CCc1cc2c(=O)c(-c3ccc4c(c3)OCCO4)coc2cc1OC(=O)c1ccco1	141	-	-	-	-	-
COc1cccc(-c2nc(-c3ccccn3)no2)c1	-	-	-	-	-	-
CC(C)(C)c1ccc(/C=C/C(=O)Nc2nncs2)cc1	168	-	-	-	-	-
Cc1ccc(C(=O)CC(=O)c2cc(Cl)ccc2O)cc1	-	-	-	-	4.3	-
COC(=O)c1ccc(NC(=O)Cc2ccccc2)cc1	-	132	-	-	-	-
O=C1C2=C(NC(=S)NC2c2ccc(Cl)cc2)NC(c2ccc(Cl)cc2)N1c1ccc(Cl)cc1 (stereo not drawn)	-	-	-	10.2	-	-
